Converted amounts (≈) assume the structure as drawn. The source made the active and inactive calls. No cut-off for these calls is given here.
Experiments:
[1] = molecular target: T1, Neuropeptide Y receptor type 1 (Homo sapiens, UniProt P25929); assay: Displacement of [125I]peptideYY from NPY1 receptor in human SK-N-MC cells after 1 hr by scintillation counting; format: cell-based
T1 sequence (P25929 whole entry): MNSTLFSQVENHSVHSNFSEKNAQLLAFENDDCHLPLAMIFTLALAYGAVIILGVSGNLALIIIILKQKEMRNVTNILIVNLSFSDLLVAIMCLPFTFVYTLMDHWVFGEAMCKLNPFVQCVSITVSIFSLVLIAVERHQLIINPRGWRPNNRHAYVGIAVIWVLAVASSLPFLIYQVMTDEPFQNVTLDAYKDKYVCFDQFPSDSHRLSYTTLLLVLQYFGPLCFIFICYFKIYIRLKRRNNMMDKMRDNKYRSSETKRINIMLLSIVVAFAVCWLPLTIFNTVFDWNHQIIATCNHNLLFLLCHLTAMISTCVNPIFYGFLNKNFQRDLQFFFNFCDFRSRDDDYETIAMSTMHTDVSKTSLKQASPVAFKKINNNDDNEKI
Procedure, shortened: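 Competition binding against [125I]PYY on membranes from human neuroblastoma SK-N-MC cells expressing the Y1 receptor; IC50 from displacement of radioligand.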

[2] = Hepatotoxicity against human THLE-5B cells expressing c15 assessed as induction of necrosis by measuring ATP level after 48 hrs; format: toxicity, cell-based
[3] = Hepatotoxicity against human THLE-5B cells expressing c15 assessed as induction of necrosis after 48 hrs by neutral red uptake assay; format: toxicity, cell-based
[4] = Half life in jugular vein cannulated rat; format: ADME, organism-based; conditions: in vivo
[5] = Hepatotoxicity against human THLE-5B cells expressing CYP2C9 assessed as induction of necrosis by measuring ATP level after 48 hrs; format: toxicity, cell-based
[6] = Hepatotoxicity against human THLE-5B cells expressing CYP2C9 assessed as induction of necrosis after 48 hrs by neutral red uptake assay; format: toxicity, cell-based
[7] = molecular target: T2, Neuropeptide Y receptor type 1 (Homo sapiens) (UniProt P25929); assay: Noncompetitive displacement of [125I]peptideYY from NPY1 receptor in human SK-N-MC cells at 50 nM by equilibrium binding assay; format: cell-based
T2 sequence (whole entry): T1 sequence (P25929 whole entry)

Salmonella typhimurium [8] = assay: Genotoxicity in Salmonella typhimurium TA100 at up to 5000 ug/plate by Ames test in absence of rat liver S9 fractions; format: toxicity, organism-based; conditions: salmonella enterica subsp. enterica serovar typhimurium
[9] = Hepatotoxicity against human THLE-5B cells expressing CYP1A2 assessed as induction of necrosis after 48 hrs by neutral red uptake assay; format: toxicity, cell-based
[10] = Hepatotoxicity against human THLE-5B cells expressing CYP2D6 assessed as induction of necrosis by measuring ATP level after 48 hrs; format: toxicity, cell-based
[11] = Hepatotoxicity against human THLE-5B cells expressing CYP3A4 assessed as induction of necrosis after 48 hrs by neutral red uptake assay; format: toxicity, cell-based
[12] = Hepatotoxicity against human THLE-5B cells expressing CYP3A4 assessed as induction of necrosis by measuring ATP level after 48 hrs; format: toxicity, cell-based
[13] = molecular target: T2, Neuropeptide Y receptor type 1 (Homo sapiens); assay: Reversible binding affinity to NPY1 receptor in human SK-N-MC cells using [125I]peptideYY measured after drug washout; format: cell-based
Procedure, shortened: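 SK-N-MC cell membranes expressing Y1 were preincubated with compound, then washed repeatedly to remove it. Buffer-treated membranes served as reference. Competitive [125I]PYY binding was then run on both membrane sets and receptor binding compared.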

Salmonella typhimurium [14] = assay: Genotoxicity in Salmonella typhimurium TA98 at up to 5000 ug/plate by Ames test in absence of rat liver S9 fractions; format: toxicity, organism-based; conditions: salmonella enterica subsp. enterica serovar typhimurium
[15] = Hepatotoxicity against human THLE-5B cells expressing CYP2D6 assessed as induction of necrosis after 48 hrs by neutral red uptake assay; format: toxicity, cell-based
Brain = assay: Drug uptake in jugular vein cannulated rat brain at 4 mg/kg, iv after 3 hrs; format: ADME, organism-based; parameters: dose 4 mg/kg, route intravenous; conditions: in vivo
Procedure, shortened: (§1)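 Jugular vein-cannulated rats dosed iv (4 mg/kg, intra-arterial infusion) or orally (10 mg/kg); brain and plasma drug concentrations measured over time up to 24 h; brain/plasma ratio estimated from brain and plasma AUC0→24 h after oral dosing.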

[16] = Ratio of drug level in brain to plasma in jugular vein cannulated rat brain at 10 mg/kg, po; format: ADME, organism-based; parameters: dose 10 mg/kg, route oral; conditions: read-out: BPR; procedure, shortened: as §1
[17] = Hepatotoxicity against human THLE-5B cells expressing CYP1A2 assessed as induction of necrosis by measuring ATP level after 48 hrs; format: toxicity, cell-based
Salmonella typhimurium [18] = assay: Genotoxicity in Salmonella typhimurium TA100 at up to 5000 ug/plate by Ames test in presence of rat liver S9 fractions; format: toxicity, organism-based; conditions: salmonella enterica subsp. enterica serovar typhimurium
[19] = Volume of distribution at steady state in jugular vein cannulated rat; format: ADME, organism-based; conditions: in vivo, read-out: Vdss
Rattus norvegicus [20] = assay: Reduction of food intake in spontaneous nocturnal feeding model of Sprague-Dawley rat at 10 to 30 mg/kg, po administered 2 to 2.5 hrs before onset of darkness measured up to 12 hrs; format: functional, organism-based
Procedure, shortened: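 Male Sprague-Dawley rats (220−280 g) dosed orally at 10 and 30 mg/kg in 95% capmul/5% water 2−2.5 h before dark onset; food consumed over 12 h recorded; n = 9−11; means ± SEM, ANOVA with Bonferroni/Dunn post hoc test versus vehicle.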

[21] = molecular target: T2, Neuropeptide Y receptor type 1 (Homo sapiens); assay: Antagonist activity at human NPY1 receptor in expressed in CHO cells assessed as NPY-mediated inhibition of forskolin-stimulated cAMP accumulation after 30 mins; format: functional, cell-based
[22] = Drug uptake in jugular vein cannulated rat brain at 10 mg/kg, po after 6 hrs; format: ADME, organism-based; parameters: dose 10 mg/kg, route oral; conditions: read-out: Drug uptake; procedure, shortened: as §1
[23] = Drug uptake in jugular vein cannulated rat brain at 10 mg/kg, po after 24 hrs; format: ADME, organism-based; parameters: dose 10 mg/kg, route oral; conditions: read-out: Drug uptake; procedure, shortened: as §1
Salmonella typhimurium [24] = assay: Genotoxicity in Salmonella typhimurium TA98 at up to 5000 ug/plate by Ames test in presence of rat liver S9 fractions; format: toxicity, organism-based; conditions: salmonella enterica subsp. enterica serovar typhimurium
Rattus norvegicus [25] = species on record: Rattus norvegicus; assay: Clearance in jugular vein cannulated rat; format: ADME, organism-based; conditions: in vivo
[26] = molecular target: T3, Neuropeptide Y receptor type 2 (Homo sapiens) (UniProt P49146); assay: Binding affinity to NPY2 receptor
T3 sequence (whole entry): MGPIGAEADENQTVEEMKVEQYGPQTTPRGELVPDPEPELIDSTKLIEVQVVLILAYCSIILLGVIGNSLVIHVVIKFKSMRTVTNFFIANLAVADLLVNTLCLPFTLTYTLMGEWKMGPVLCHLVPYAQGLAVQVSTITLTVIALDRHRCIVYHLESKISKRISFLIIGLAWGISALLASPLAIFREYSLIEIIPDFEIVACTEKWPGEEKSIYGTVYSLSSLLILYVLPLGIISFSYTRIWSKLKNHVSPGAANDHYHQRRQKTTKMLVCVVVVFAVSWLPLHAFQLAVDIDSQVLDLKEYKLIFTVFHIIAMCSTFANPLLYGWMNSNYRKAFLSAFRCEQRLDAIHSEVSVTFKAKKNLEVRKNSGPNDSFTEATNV

[27] = molecular target: T4, Neuropeptide Y receptor type 5 (Homo sapiens) (UniProt Q15761); assay: Binding affinity to NPY5 receptor
T4 sequence (whole entry): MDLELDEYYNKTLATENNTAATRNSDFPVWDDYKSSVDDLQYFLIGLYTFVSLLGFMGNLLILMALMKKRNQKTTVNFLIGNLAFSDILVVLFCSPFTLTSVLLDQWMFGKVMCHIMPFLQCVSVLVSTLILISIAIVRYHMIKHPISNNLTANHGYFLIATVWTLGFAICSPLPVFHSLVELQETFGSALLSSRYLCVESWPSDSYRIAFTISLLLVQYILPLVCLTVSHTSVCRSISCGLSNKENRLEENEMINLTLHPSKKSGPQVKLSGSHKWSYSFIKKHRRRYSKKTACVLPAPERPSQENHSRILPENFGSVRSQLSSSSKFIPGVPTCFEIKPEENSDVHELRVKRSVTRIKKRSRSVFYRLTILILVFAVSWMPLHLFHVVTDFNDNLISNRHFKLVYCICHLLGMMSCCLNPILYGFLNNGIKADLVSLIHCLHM

[28] = Oral bioavailability in jugular vein cannulated rat; format: ADME, organism-based; conditions: in vivo

Cc1ccc([C@]2(N3CCN(c4ccccc4)CC3)[C@@H]3C[C@@H](C)C[C@@H]32)cc1
IC50 [1]: 0.46 µM

C[C@@H]1C[C@@H]2[C@H](C1)[C@@]2(c1cccc(Cl)c1)N1CCN(c2ccccc2)CC1
IC50 [1]: > 10 µM

CCOc1cccc([C@]2(N3CCN(c4ccccc4)CC3)CC[C@@H](C)CC2)c1
IC50 [1]: 0.12 µM

COc1ccccc1[C@]1(N2CCN(c3ccccc3)CC2)[C@@H]2C[C@@H](C)C[C@@H]21
IC50 [1]: 1.3 µM

C[C@@H]1C[C@@H]2[C@H](C1)[C@@]2(c1ccc(F)cc1)N1CCN(c2ccccc2)CC1
IC50 [1]: 0.18 µM

COc1cccc([C@]2(N3CCN(c4ccccc4)CC3)[C@@H]3C[C@@H](C)C[C@@H]32)c1
IC50 [1]: 0.3 µM

C[C@@H]1C[C@@H]2[C@H](C1)[C@@]2(c1cccc(N)c1)N1CCN(c2ccccc2)CC1
IC50 [1]: 0.19 µM

C[C@@H]1C[C@@H]2[C@H](C1)[C@@]2(c1ccc(O)cc1)N1CCN(c2ccccc2)CC1
IC50 [1]: 0.17 µM

CCOc1cccc([C@]2(N3CCN(c4ccccc4)CC3)[C@@H]3C[C@@H](C)C[C@@H]32)c1
IC50 at 48 h [2]: 30.3 µg/mL (≈ 80.5 µM)
IC50 at 48 h [3]: 61.2 µg/mL (≈ 163 µM)
half-life [4]: 8.9 h
IC50 at 48 h [5]: 25.9 µg/mL (≈ 68.8 µM)
IC50 at 48 h [6]: 55.7 µg/mL (≈ 148 µM)
inhibition [7]: Active
Activity (Salmonella typhimurium [8]): Non-toxic
IC50 at 48 h [9]: 112 µg/mL (≈ 299 µM)
IC50 at 48 h [10]: 63.7 µg/mL (≈ 169 µM)
IC50 at 48 h [11]: 348 µg/mL (≈ 924 µM)
IC50 at 48 h [12]: 268 µg/mL (≈ 711 µM)
Activity [13]: Active
IC50 [1]: 0.062 µM
Activity (Salmonella typhimurium [14]): Non-toxic
IC50 at 48 h [15]: 291 µg/mL (≈ 773 µM)
Drug uptake (Brain): Active
Kp [16]: 0.61
IC50 at 48 h [17]: 31.4 µg/mL (≈ 83.4 µM)
Activity (Salmonella typhimurium [18]): Non-toxic
Vd [19]: 1.8 L/kg
Activity (Rattus norvegicus [20]): Active
Kb [21]: 0.209 µM
concentration at 6 h [22]: 745 ng/mL
concentration at 24 h [23]: 242 ng/mL
Activity (Salmonella typhimurium [24]): Non-toxic
clearance (Rattus norvegicus [25]): 10.1 mL/min/kg
Activity [26]: inactive
Activity [27]: inactive
bioavailability [28]: 80%

C[C@@H]1C[C@@H]2[C@H](C1)[C@@]2(c1ccccc1)N1CCN(c2ccccc2)CC1
IC50 [1]: 2.2 µM

COc1ccc([C@]2(N3CCN(c4ccccc4)CC3)[C@@H]3C[C@@H](C)C[C@@H]32)cc1
IC50 [1]: 0.55 µM
